ChEMBL document CHEMBL1121581, “4-Piperazinyl-10H-thieno[2,3-b][1,5]benzodiazepines as potential neuroleptics” (J Med Chem, 1980)

Key:
[1] = Lethal dose in mice after perorla administration; assay type: toxicity, organism-based; settings: mouse, in vivo, po
[2] = tested on: Rattus norvegicus; assay: Ability to block a conditioned avoidance response; Dose administered perorally is 50 mg/kg.; assay type: functional; settings: route oral
Outline: (§1)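 Lilly Wistar rats (120–130 g) trained in a shuttle box to cross on a 5-s buzzer, with mild shock if no response within 1 s of buzzer end. Only rats with a high conditioned response were used. Groups of five were dosed orally 1 h 50 min before the session, then habituated 10 min and tested 20 min. Shocks were scored as % of stimuli and graded 0–5.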

[3] = tested on: Mus musculus; assay: Hypothermia in mice after peroral administration; assay type: functional
[4] = tested on: Rattus norvegicus; assay: Compound was assessed for its ability to produce catalepsy in rats; Dose administered perorally is 50 mg/kg; Group score is 0-3; assay type: functional; settings: route oral
Outline: (§2)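 Groups of eight Lilly Wistar rats (180–190 g) were dosed orally, then checked at 0.5, 1, 1.5, 2, 3, 4 and 5 h. Front paws were placed on a 1.5-cm rod 7 cm above the table, and hold time was recorded up to 20 min. Each rat was scored 0–5 and its maximum scores were summed per group (maximum 40), then graded 0–4.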

[5] = tested on: Rattus norvegicus; assay: Compound was assessed for its ability to produce catalepsy in rats; Dose administered perorally is 8 mg/kg; Group score is 4-7; assay type: functional; settings: route oral; outline: as §2
[6] = tested on: Rattus norvegicus; assay: Compound was assessed for its ability to block a conditioned avoidance response; Dose administered perorally is 8 mg/kg; 31-50%block; assay type: functional; settings: route oral; outline: as §1
[7] = tested on: Rattus norvegicus; assay: Compound was assessed for its ability to produce catalepsy in rats; Dose administered perorally is 20 mg/kg; Group score is 8-15; assay type: functional; settings: route oral; outline: as §2
[8] = tested on: Rattus norvegicus; assay: Compound was assessed for its ability to block a conditioned avoidance response; Dose administered perorally is 20 mg/kg; 76-99%block; assay type: functional; settings: route oral; outline: as §1
[9] = tested on: Rattus norvegicus; assay: Compound was assessed for its ability to produce catalepsy in rats; Dose administered perorally is 50 mg/kg; Group score is 4-7; assay type: functional; settings: route oral; outline: as §2
[10] = tested on: Rattus norvegicus; assay: Compound was assessed for its ability to block a conditioned avoidance response; Dose administered perorally is 50 mg/kg; 76-99%block; assay type: functional; settings: route oral; outline: as §1
[11] = tested on: Rattus norvegicus; assay: Compound was assessed for its ability to block a conditioned avoidance response; Dose administered perorally is 10 mg/kg; 31-50%block; assay type: functional; settings: route oral; outline: as §1
[12] = tested on: Rattus norvegicus; assay: Compound was assessed for its ability to produce catalepsy in rats; Dose administered perorally is 10 mg/kg; Group score is 4-7; assay type: functional; settings: route oral; outline: as §2
[13] = tested on: Rattus norvegicus; assay: Compound was assessed for its ability to block a conditioned avoidance response; Dose administered intraperitoneally is 50 mg/kg; no significant effect (0-25%block); assay type: functional; settings: route intraperitoneal
[14] = tested on: Rattus norvegicus; assay: Compound was assessed for its ability to block a conditioned avoidance response; Dose administered perorally is 50 mg/kg; 26-30%block; assay type: functional; settings: route oral; outline: as §1
[15] = tested on: Rattus norvegicus; assay: Compound was assessed for its ability to produce catalepsy in rats; Dose administered perorally is 50 mg/kg; Group score is 8-15; assay type: functional; settings: route oral; outline: as §2
[16] = tested on: Rattus norvegicus; assay: Compound was assessed for its ability to block a conditioned avoidance response; Dose administered perorally is 10 mg/kg; no significant effect (0-25%block); assay type: functional; settings: route oral; outline: as §1
[17] = tested on: Rattus norvegicus; assay: Compound was assessed for its ability to block a conditioned avoidance response; Dose administered perorally is 25 mg/kg; no significant effect (0-25%block); assay type: functional; settings: route oral; outline: as §1
[18] = tested on: Rattus norvegicus; assay: Compound was assessed for its ability to block a conditioned avoidance response; Dose administered perorally is 40 mg/kg; 26-30%block; assay type: functional; settings: route oral; outline: as §1
[19] = tested on: Rattus norvegicus; assay: Compound was assessed for its ability to block a conditioned avoidance response; Dose administered perorally is 10 mg/kg; 51-75%block; assay type: functional; settings: route oral; outline: as §1

| Compound | LD50 [1] [mg/kg] | Activity [2] | EDmin [3] [mg/kg] | other results |
| --- | --- | --- | --- | --- |
| CCOC(=O)N1CCN(C2=Nc3ccccc3Nc3sc(CC)cc32)CC1 | > 400 | 0 | 50 |  |
| CCc1cc2c(s1)Nc1ccc(F)cc1N=C2NCCO | > 800 | 0 | 200 | Activity [4]: 0 |
| CCc1cc2c(s1)Nc1ccc(F)cc1N=C2N1CCN(C)CC1.O=C(O)/C=C\C(=O)O | 200 |  | 6.25 | Activity [5]: 1; Activity [6]: 2 |
| CCc1cc2c(s1)Nc1ccccc1N=C2N1CCN(CCO)CC1 | > 400 |  | 25 | Activity [7]: 2; Activity [8]: 4 |
| CC(O)c1cc2c(s1)Nc1ccc(F)cc1N=C2N1CCN(C)CC1 (configuration not stated) | > 400 |  | 25 | Activity [9]: 1; Activity [10]: 4 |
| CCc1cc2c(s1)Nc1ccccc1N=C2N1CCN(CC)CC1 | 200 |  | 50 | Activity [11]: 2; Activity [12]: 1 |
| CCc1cc2c(s1)Nc1ccc(F)cc1N=C2N1CCN(c2cccc(Cl)c2)CC1 | > 400 |  | >400 | Activity [13]: 0 |
| CCc1cc2c(s1)Nc1cc(F)cc(F)c1N=C2N1CCN(C)CC1 | 600 |  | 25 | Activity [14]: 1; Activity [9]: 1 |
| CCCCCCc1cc2c(s1)Nc1ccc(F)cc1N=C2N1CCN(C)CC1 | > 400 | 0 | 100 |  |
| CCc1cc2c(s1)Nc1ccc(S(C)(=O)=O)cc1N=C2N1CCN(C)CC1 | > 400 | 0 | >400 |  |
| CCc1cc2c(s1)Nc1ccc(F)cc1N=C2N1CCN(c2cccc(C(F)(F)F)c2)CC1 | 400 |  | >400 | Activity [13]: 0 |
| CCc1cc2c(s1)Nc1ccc(F)cc1N=C2N1CCCCC1 | > 200 | 0 | 12.5 |  |
| CCc1cc2c(s1)Nc1ccc(Cl)cc1N=C2N1CCNCC1 | > 400 | 0 | 50 | Activity [4]: 0 |
| CCc1cc2c(s1)Nc1ccc(F)cc1N=C2N1CCN(c2ccccc2)CC1 | > 400 |  | >400 | Activity [13]: 0 |
| CCc1cc2c(s1)Nc1ccccc1N=C2N1CCNCC1 | 800 | 0 | 100 |  |
| CN1CCN(C2=Nc3cc(F)ccc3Nc3sc(-c4ccccc4)cc32)CC1 | > 400 | 0 | 50 | Activity [4]: 0 |
| Cc1cc2c(s1)Nc1ccc(F)cc1N=C2N1CCNCC1 | 400 |  | 100 | Activity [14]: 1 |
| CCc1cc2c(s1)Nc1ccccc1N=C2N1CCN(Cc2ccccc2)CC1 | > 400 |  | 200 | Activity [15]: 2; Activity [10]: 4 |
| CCOC(=O)N1CCN(C2=Nc3cc(F)ccc3Nc3sc(C)cc32)CC1 | > 400 | 0 | >400 |  |
| CCc1cc2c(s1)Nc1ccc(F)cc1N=C2NCCN1CCN(c2ccccc2)CC1 | > 800 | 0 | >400 | Activity [4]: 0 |

| Compound | LD50 [1] [mg/kg] | Activity [2] | EDmin [3] [mg/kg] | other results |
| --- | --- | --- | --- | --- |
| CN1CCN(C2=Nc3ccccc3Nc3sc(C(C)(C)C)cc32)CC1 | 400 |  | 12.5 | Activity [16]: 0 |
| CCCN1CCN(C2=Nc3cc(F)ccc3Nc3sc(CC)cc32)CC1 | > 100 |  | 6.25 | Activity [16]: 0 |
| CCc1cc2c(s1)Nc1ccc([N+](=O)[O-])cc1N=C2N1CCN(C)CC1 | > 400 |  | 50 | Activity [17]: 0 |
| CCc1cc2c(s1)Nc1ccc(F)cc1N=C2N1CCN(Cc2ccc(Cl)cc2)CC1 | > 400 | 0 | >400 | Activity [4]: 0 |
| CCc1cc2c(s1)Nc1ccc(F)cc1N=C2N1CCN(CCO)CC1 | 400 |  | 50 | Activity [8]: 4; Activity [12]: 1 |
| OCCN1CCN(CC/C=C2\c3ccccc3Sc3ccc(C(F)(F)F)cc32)CC1 [E-FLUPENTIXOL] | > 400 |  | >400 | Activity [14]: 1; Activity [4]: 0 |
| CC(=O)c1cc2c(s1)Nc1ccccc1C(N1CCN(C)CC1)=N2 | > 400 |  | 200 | Activity [18]: 1 |
| CCc1cc2c(s1)Nc1ccc(S(=O)(=O)N(C)C)cc1N=C2N1CCN(C)CC1 | > 800 | 0 | >800 |  |
| CCc1cc2c(s1)Nc1ccc(Cl)cc1N=C2N1CCN(C)CC1 | 50 |  | 6.25 | Activity [5]: 1; Activity [6]: 2 |
| CCc1cc2c(s1)Nc1ccc(F)cc1N=C2N1CCOCC1 | > 400 | 0 | >400 |  |
| CCCN1CCN(C2=Nc3ccccc3Nc3sc(CC)cc32)CC1 | > 200 |  | 25 | Activity [7]: 2; Activity [16]: 0 |
| CCc1cc2c(s1)Nc1ccc(SC)cc1N=C2N1CCN(C)CC1 | > 200 | 0 | 100 |  |
| CCOC(=O)N1CCN(C2=Nc3cc(F)ccc3Nc3sc(CC)cc32)CC1 | > 800 | 0 | 100 | Activity [4]: 0 |
| CCc1cc2c(s1)Nc1ccccc1C(N1CCN(C)CC1)=N2 | > 200 |  | 100 | Activity [17]: 0 |
| CCc1cc2c(s1)Nc1ccc(F)cc1N=C2NCCCN1CCOCC1 | 800 |  | 400 | Activity [13]: 0 |
| Cc1csc2c1C(N1CCN(C)CC1)=Nc1cc(F)ccc1N2 | > 200 |  | 25 | Activity [17]: 0 |
| CCc1cc2c(s1)Nc1ccc(Cl)cc1C(N1CCN(C)CC1)=N2 | > 100 | 0 | 50 |  |
| CN(C)CCCN1c2ccccc2Sc2ccc(Cl)cc21 [CHLORPROMAZINE] | 400 |  | 6.25 | Activity [19]: 3; Activity [12]: 1 |
| CCc1cc2c(s1)Nc1ccc(F)cc1N=C2NCCN1CCOCC1 | 400 |  | 200 | Activity [13]: 0 |
| CN1CCN(C2=Nc3cc(F)ccc3Nc3sc4c(c32)CCCC4)CC1 | > 400 | 0 | 100 |  |
